Reference: ChEMBL document CHEMBL4433251, “Discovery of BR102375, a new class of non-TZD PPARγ full agonist for the treatment of type 2 diabetes” (Bioorg Med Chem Lett, 2019)
Activity calls are given as the source filed them. The rule behind the calls is not given here.

What was measured:
[1] = biological target: T1, Peroxisome proliferator-activated receptor gamma (Mus musculus) (UniProt P37238); assay: Agonist activity at GAL4-tagged mouse PPARgamma LBD expressed in monkey CV1 cells assessed as receptor transactivation incubated for 24 hrs by luciferase reporter gene assay relative to telmisartan; format: cell-based
T1 sequence (whole entry): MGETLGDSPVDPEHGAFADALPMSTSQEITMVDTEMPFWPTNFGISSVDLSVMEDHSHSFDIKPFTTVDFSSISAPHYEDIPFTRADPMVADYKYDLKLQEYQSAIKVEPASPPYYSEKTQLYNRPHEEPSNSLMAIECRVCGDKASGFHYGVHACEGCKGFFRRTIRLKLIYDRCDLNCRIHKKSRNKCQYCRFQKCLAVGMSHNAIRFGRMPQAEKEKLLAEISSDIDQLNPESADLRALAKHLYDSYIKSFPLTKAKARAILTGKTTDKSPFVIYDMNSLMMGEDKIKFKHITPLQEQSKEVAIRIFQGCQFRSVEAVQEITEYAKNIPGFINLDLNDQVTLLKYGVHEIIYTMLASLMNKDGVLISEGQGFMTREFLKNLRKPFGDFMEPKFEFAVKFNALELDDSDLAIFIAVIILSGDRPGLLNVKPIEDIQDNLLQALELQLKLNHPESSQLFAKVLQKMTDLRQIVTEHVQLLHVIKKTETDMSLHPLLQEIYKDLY

[2] = biological target: T2, Peroxisome proliferator-activated receptor gamma (Homo sapiens, UniProt P37231); assay: Agonist activity at PPARgamma (unknown origin) assessed as receptor transactivation after 24 hrs by TK-PPRE-Luc expressing cells based luciferase reporter gene assay
T2 sequence (P37231 whole entry): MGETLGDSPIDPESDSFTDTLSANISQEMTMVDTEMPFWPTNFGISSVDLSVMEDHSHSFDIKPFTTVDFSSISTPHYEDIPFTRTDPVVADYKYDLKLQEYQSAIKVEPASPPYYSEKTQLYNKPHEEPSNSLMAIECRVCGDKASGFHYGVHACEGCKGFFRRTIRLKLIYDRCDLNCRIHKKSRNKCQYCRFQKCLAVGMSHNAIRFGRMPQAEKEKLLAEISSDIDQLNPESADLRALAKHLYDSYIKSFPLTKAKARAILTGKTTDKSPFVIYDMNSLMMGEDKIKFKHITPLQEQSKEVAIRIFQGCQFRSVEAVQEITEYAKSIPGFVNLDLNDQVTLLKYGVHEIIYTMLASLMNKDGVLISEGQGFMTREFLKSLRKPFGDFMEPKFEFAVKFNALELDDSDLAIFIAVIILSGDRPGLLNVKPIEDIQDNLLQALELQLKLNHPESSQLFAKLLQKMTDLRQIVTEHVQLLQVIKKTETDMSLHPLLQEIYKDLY
In short: (§1)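 Luciferase reporter gene assay in cells transfected with PPRE and luciferase genes; luciferase induction measured over a range of concentrations to derive EC50 and Amax; Amax expressed as a percentage relative to pioglitazone.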

[3] = biological target: T3, Peroxisome proliferator-activated receptor gamma (Homo sapiens) (UniProt P37231); assay: Agonist activity at PPARgamma (unknown origin) assessed as receptor transactivation after 24 hrs by TK-PPRE-Luc expressing cells based luciferase reporter gene assay relative to pioglitazone; in short: as §1
T3 sequence (whole entry): T2 sequence (P37231 whole entry)

hERG (KCNH2) = hERG (KCNH2) (Homo sapiens, UniProt Q12809); assay: Inhibition of human ERG at 10 uM
In short: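 hERG: % inhibition measured at 10 µM.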

[4] = Stability in mouse liver microsomes assessed as parent compound remaining at 30 mins; format: ADME, Microsome; conditions: read-out: Stability
In short: (§2)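 Compound incubated with liver microsomes (mouse, rat, dog, human) for 30 min; stability expressed as % of parent concentration remaining.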

[5] = Stability in rat liver microsomes assessed as parent compound remaining at 30 mins; format: ADME, Microsome; conditions: read-out: Stability; in short: as §2
[6] = Stability in dog liver microsomes assessed as parent compound remaining at 30 mins; format: ADME, Canis lupus familiaris, Microsome; conditions: read-out: Stability; in short: as §2
[7] = Stability in human liver microsomes assessed as parent compound remaining at 30 mins; format: ADME, Microsome; conditions: read-out: Stability; in short: as §2
CYP1A2 = biological target: T4, CYP1A2 (Homo sapiens, UniProt P05177); assay: Inhibition of CYP1A2 (unknown origin) assessed as enzyme remaining activity at 10 uM; format: ADME; conditions: read-out: INH
T4 sequence (P05177 whole entry): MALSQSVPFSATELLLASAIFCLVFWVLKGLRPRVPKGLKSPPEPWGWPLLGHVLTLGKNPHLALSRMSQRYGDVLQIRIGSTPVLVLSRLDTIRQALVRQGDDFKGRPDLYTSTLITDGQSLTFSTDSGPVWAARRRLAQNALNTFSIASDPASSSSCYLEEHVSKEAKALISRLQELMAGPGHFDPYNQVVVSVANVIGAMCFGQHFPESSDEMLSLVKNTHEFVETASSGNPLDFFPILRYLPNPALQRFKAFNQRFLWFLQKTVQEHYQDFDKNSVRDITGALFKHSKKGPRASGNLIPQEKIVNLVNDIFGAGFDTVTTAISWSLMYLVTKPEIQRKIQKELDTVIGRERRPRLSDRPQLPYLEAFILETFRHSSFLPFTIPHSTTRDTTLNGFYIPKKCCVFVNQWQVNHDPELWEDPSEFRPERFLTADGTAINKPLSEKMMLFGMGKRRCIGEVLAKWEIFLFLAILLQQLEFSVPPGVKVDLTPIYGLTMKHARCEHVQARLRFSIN
In short: (§3)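 CYP isoforms 1A2, 2C9, 2C19, 2D6, 3A4: % remaining enzyme activity in presence of 10 uM compound.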

CYP2C9 = CYP2C9 (Homo sapiens, UniProt P11712); assay: Inhibition of CYP2C9 (unknown origin) assessed as enzyme remaining activity at 10 uM; format: ADME; conditions: read-out: INH; in short: as §3
CYP2C19 = CYP2C19 (Homo sapiens, UniProt P33261); assay: Inhibition of CYP2C19 (unknown origin) assessed as percentage remaining activity at 10 uM; format: ADME; conditions: read-out: INH; in short: as §3
CYP2D6 = CYP2D6 (Homo sapiens, UniProt P10635); assay: Inhibition of CYP2D6 (unknown origin) assessed as percentage remaining activity at 10 uM; format: ADME; conditions: read-out: INH; in short: as §3
CYP3A4 = CYP3A4 (Homo sapiens, UniProt P08684); assay: Inhibition of CYP3A4 (unknown origin) assessed as percentage remaining activity at 10 uM; format: ADME; conditions: read-out: INH; in short: as §3
[8] = Half life in mouse at 10 mg/kg, po; format: ADME, organism-based; conditions: in vivo
[9] = Tmax in mouse at 10 mg/kg, po; format: ADME, organism-based; conditions: in vivo
[10] = Cmax in mouse at 10 mg/kg, po; format: ADME, organism-based; parameters: dose 10 mg/kg, route oral; conditions: in vivo
[11] = AUClast in mouse at 10 mg/kg, po; format: ADME, organism-based; parameters: dose 10 mg/kg, route oral, time 0 - last; conditions: in vivo
Mus musculus [12] = assay: Antidiabetic activity in db/db mouse assessed as reduction in random blood glucose level at 30 mg/kg, po administered daily once for 2 weeks; format: functional, organism-based
Mus musculus [13] = assay: Antidiabetic activity in db/db mouse assessed as reduction in body weight gain at 30 mg/kg, po administered daily once for 2 weeks; format: functional, organism-based
Mus musculus [14] = assay: Antidiabetic activity in db/db mouse assessed as reduction in blood glucose level at 30 mg/kg, po administered daily once for 2 weeks and measured on day 14 by OGTT method; format: functional, organism-based
[15] = Toxicity in db/db mouse assessed as reduction in food intake at 30 mg/kg, po administered daily once and measured on day 7; format: organism-based; conditions: in vivo

Sequence of hERG (KCNH2) (Q12809 whole entry): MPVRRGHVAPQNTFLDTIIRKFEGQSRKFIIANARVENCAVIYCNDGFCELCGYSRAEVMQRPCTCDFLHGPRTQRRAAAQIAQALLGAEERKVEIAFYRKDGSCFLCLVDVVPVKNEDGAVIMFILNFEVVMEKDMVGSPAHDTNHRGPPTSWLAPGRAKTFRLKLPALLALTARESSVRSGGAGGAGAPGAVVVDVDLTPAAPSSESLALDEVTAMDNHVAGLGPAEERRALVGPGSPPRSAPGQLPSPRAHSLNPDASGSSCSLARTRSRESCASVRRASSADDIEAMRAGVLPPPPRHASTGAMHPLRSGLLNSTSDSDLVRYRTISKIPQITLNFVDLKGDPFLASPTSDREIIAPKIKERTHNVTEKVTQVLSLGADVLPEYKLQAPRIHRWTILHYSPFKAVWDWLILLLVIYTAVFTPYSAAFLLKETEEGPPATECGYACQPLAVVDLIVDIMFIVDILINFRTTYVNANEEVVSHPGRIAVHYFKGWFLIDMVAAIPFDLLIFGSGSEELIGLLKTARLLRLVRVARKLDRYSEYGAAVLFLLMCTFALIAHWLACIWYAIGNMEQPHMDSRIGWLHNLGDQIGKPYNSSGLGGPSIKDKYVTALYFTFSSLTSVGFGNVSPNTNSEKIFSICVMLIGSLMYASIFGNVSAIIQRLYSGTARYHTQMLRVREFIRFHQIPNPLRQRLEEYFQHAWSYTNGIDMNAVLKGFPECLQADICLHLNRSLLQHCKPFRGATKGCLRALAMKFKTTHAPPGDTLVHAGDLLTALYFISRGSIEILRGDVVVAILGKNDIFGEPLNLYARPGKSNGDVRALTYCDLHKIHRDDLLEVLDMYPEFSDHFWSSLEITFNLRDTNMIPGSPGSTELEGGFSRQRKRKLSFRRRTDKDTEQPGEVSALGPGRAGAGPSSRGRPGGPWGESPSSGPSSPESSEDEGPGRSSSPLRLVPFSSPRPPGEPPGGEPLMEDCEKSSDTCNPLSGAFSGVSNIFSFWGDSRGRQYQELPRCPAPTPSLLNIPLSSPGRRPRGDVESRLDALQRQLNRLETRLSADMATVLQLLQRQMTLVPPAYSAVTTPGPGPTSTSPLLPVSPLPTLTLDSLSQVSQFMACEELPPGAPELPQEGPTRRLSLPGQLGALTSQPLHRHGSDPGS
Sequence of CYP2D6 (P10635 whole entry): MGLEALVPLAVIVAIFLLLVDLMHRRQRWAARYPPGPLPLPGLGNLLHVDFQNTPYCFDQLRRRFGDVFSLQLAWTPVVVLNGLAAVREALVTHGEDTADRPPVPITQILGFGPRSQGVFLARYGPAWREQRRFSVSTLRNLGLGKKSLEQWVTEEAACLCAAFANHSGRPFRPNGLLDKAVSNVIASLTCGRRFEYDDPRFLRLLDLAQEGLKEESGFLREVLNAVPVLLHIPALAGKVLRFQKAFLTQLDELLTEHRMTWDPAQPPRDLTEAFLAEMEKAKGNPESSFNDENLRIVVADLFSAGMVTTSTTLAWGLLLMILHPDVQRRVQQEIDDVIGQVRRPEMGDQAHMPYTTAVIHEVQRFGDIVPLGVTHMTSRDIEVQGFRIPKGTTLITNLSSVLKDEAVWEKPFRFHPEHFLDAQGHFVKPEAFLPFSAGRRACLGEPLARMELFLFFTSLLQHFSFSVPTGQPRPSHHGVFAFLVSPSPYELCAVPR
Sequence of CYP2C9 (P11712 whole entry): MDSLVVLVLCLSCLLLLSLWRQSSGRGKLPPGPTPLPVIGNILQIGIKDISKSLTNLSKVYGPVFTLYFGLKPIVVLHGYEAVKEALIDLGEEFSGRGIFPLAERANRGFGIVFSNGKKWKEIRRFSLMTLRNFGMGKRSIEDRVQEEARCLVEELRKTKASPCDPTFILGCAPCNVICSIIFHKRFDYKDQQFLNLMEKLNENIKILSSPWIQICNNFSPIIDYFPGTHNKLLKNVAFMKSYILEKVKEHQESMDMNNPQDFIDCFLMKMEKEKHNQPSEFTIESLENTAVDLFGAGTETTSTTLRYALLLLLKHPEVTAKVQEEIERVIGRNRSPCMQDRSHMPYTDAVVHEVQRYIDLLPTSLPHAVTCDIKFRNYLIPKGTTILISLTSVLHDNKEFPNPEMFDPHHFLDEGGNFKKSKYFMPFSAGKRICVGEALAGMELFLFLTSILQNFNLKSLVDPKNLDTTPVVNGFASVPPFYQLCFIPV
Sequence of CYP2C19 (P33261 whole entry): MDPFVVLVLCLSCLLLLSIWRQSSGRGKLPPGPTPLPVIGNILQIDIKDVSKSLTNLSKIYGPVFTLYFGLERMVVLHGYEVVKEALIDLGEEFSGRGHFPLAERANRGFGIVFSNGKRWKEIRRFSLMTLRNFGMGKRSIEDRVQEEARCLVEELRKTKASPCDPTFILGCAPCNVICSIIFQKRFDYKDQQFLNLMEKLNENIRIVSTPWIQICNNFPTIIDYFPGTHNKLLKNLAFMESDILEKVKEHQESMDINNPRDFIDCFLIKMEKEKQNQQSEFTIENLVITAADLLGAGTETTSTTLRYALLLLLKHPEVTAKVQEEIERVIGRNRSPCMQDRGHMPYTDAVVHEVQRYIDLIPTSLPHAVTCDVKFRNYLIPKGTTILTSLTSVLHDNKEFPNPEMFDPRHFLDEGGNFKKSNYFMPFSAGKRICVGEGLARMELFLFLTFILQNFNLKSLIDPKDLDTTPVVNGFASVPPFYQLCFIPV
Sequence of CYP3A4 (P08684 whole entry): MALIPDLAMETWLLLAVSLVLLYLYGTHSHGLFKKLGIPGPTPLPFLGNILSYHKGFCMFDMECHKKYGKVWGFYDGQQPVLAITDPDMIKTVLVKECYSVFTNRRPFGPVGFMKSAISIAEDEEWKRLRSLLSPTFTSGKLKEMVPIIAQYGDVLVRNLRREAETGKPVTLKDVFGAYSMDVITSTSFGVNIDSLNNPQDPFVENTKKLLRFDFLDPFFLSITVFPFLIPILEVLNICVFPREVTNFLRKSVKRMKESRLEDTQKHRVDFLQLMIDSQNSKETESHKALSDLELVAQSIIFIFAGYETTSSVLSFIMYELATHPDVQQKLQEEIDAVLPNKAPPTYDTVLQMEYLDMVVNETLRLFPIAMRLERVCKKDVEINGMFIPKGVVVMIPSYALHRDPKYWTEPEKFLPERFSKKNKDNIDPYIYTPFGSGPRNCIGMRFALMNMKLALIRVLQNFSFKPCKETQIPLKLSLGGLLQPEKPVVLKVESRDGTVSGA

Row | SMILES | %max [1] [%] | EC50 [2] [nM] | %max [3] [%] | other results
1 | CCCCc1nc(C)c(Cc2noc(C(C)(C)C)n2)c(=O)n1Cc1ccc(-c2ccccc2-c2noc(=O)[nH]2)cc1 | 258 |  |  | 
2 | CCCCc1nc(C)c(Cc2nc(C(C)C)no2)c(=O)n1Cc1ccc(-c2ccccc2-c2noc(=O)[nH]2)cc1 |  | 1320 | 101 | 
3 | CCCCc1nc(C)c(Cc2nc(Cc3cccc(F)c3)no2)c(=O)n1Cc1ccc(-c2ccccc2-c2noc(=O)[nH]2)cc1 |  | 1390 | 82 | 
4 | CCCCc1nc(C)c(Cc2nc(C3CC3)no2)c(=O)n1Cc1ccc(-c2ccccc2-c2noc(=O)[nH]2)cc1 |  | 4250 | 89 | 
5 | CCCCc1nc(C(C)C)c(Cc2nc(Cc3ccccc3)no2)c(=O)n1Cc1ccc(-c2ccccc2-c2noc(=O)[nH]2)cc1 |  | 1140 | 92 | 
6 | CCCCc1nc(C)c(Cc2noc(C(C)C)n2)c(=O)n1Cc1ccc(-c2ccccc2-c2noc(=O)[nH]2)cc1 | 233 |  |  | 
7 | CCCCc1nc(C)c(Cc2nc(CCOC)no2)c(=O)n1Cc1ccc(-c2ccccc2-c2noc(=O)[nH]2)cc1 |  | 4210 | 68 | 
8 | CCCCc1nc(C(C)C)c(Cc2nnc(C)o2)c(=O)n1Cc1ccc(-c2ccccc2-c2noc(=O)[nH]2)cc1 | 80 |  |  | 
9 | CCCCc1nc(C)c(Cc2nc(Cc3cc(F)cc(F)c3)no2)c(=O)n1Cc1ccc(-c2ccccc2-c2noc(=O)[nH]2)cc1 |  | 1380 | 72 | 
10 | CCCCc1nc(C)c(Cc2nc(C)ns2)c(=O)n1Cc1ccc(-c2ccccc2-c2noc(=O)[nH]2)cc1 | 93 |  |  | 
11 | CCCCc1nc(C)c(Cc2noc(-c3ccccc3F)n2)c(=O)n1Cc1ccc(-c2ccccc2-c2noc(=O)[nH]2)cc1 | 150 |  |  | 
12 | CCCCc1nc(C)c(Cc2nnc(C)s2)c(=O)n1Cc1ccc(-c2ccccc2-c2noc(=O)[nH]2)cc1 | 71 |  |  | 
13 | CCCCc1nc(C)c(Cc2nc(COC)no2)c(=O)n1Cc1ccc(-c2ccccc2-c2noc(=O)[nH]2)cc1 |  | 3390 | 60 | 
14 | CCCCc1nc(C)c(Cc2nc(C)no2)c(=O)n1Cc1ccc(-c2ccccc2-c2noc(=O)[nH]2)cc1 | 136 |  |  | 
15 | CCCCc1nc(C(C)C)c(Cc2nnc(C(C)(C)C)s2)c(=O)n1Cc1ccc(-c2ccccc2-c2noc(=O)[nH]2)cc1 | 180 |  |  | 
16 | CCCCc1nc(C)c(Cc2nc(Cc3ccccc3)no2)c(=O)n1Cc1ccc(-c2ccccc2-c2noc(=O)[nH]2)cc1 |  | 1750 | 105 | 
17 | CCCCc1nc(C)c(Cc2nnc(-c3ccc(F)cc3)[nH]2)c(=O)n1Cc1ccc(-c2ccccc2-c2noc(=O)[nH]2)cc1 | 71 |  |  | 
18 | CCCCc1nc(C(C)C)c(Cc2nnc(-c3ccc(OC)cc3)o2)c(=O)n1Cc1ccc(-c2ccccc2-c2noc(=O)[nH]2)cc1 | 73 |  |  | 
19 | CCCCc1nc(C)c(Cc2nc(C)n[nH]2)c(=O)n1Cc1ccc(-c2ccccc2-c2noc(=O)[nH]2)cc1 | 61 |  |  | 
20 | CCCCc1nc(C(C)C)c(Cc2nc(C(C)(C)C)no2)c(=O)n1Cc1ccc(-c2ccccc2-c2noc(=O)[nH]2)cc1 |  | 590 | 123 | inhibition at 10 µM (hERG (KCNH2)): 16%; remaining at 0.5 h [4]: 24%; remaining at 0.5 h [5]: 13%; remaining at 0.5 h [6]: 13%; remaining at 0.5 h [7]: 12%; activity at 10 µM (CYP1A2): 92%; activity at 10 µM (CYP2C9): 33%; activity at 10 µM (CYP2C19): 78%; activity at 10 µM (CYP2D6): 89%; activity at 10 µM (CYP3A4): 50%; half-life [8]: 49.2 min; Tmax [9]: 19.8 min; Cmax [10]: 547 ng/mL; AUC(0-t) [11]: 581 ng·h/mL
21 | CCCCc1nc(C(C)C)c(Cc2nc(C)ns2)c(=O)n1Cc1ccc(-c2ccccc2-c2noc(=O)[nH]2)cc1 | 79 |  |  | 
22 | CCc1ccc(CCOc2ccc(CC3SC(=O)NC3=O)cc2)nc1 (stereo not drawn) [PIOGLITAZONE] |  |  |  | Activity (Mus musculus [12]): Active; Activity (Mus musculus [13]): inactive; Activity (Mus musculus [14]): Active; Activity [15]: Toxic
23 | CCCCc1nc(C(C)C)c(Cc2nc(Cc3ccc(F)cc3)no2)c(=O)n1Cc1ccc(-c2ccccc2-c2noc(=O)[nH]2)cc1 |  | 1480 | 80 | 
24 | CCCCc1nc(C(C)C)c(Cc2nc(C)no2)c(=O)n1Cc1ccc(-c2ccccc2-c2noc(=O)[nH]2)cc1 | 207 | 1050 | 93 | 
25 | CCCCc1nc(C(C)C)c(Cc2nc(C3CC3)no2)c(=O)n1Cc1ccc(-c2ccccc2-c2noc(=O)[nH]2)cc1 |  | 2550 | 102 | 
26 | CCCCc1nc(C)c(Cc2nc(Cc3ccc(F)cc3)no2)c(=O)n1Cc1ccc(-c2ccccc2-c2noc(=O)[nH]2)cc1 |  | 2410 | 81 | 
27 | CCCCc1nc(C(C)C)c(Cc2nnc(C)s2)c(=O)n1Cc1ccc(-c2ccccc2-c2noc(=O)[nH]2)cc1 | 79 |  |  | 
